# Only some compounds are listed: those with a hit (about 3.3% of all), similar ones and a draw of the others.
# PRMT1 FP inh: blocks human protein arginine methyltransferase 1; Q99873; recombinant PRMT1, activity-based probe fluorescence polarization; inhibition, % at 2.79 µM; hit rate 1.3% among 370,000;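 active = inhibition above about 21% made by adding two undisclosed values, limit read from the data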
# Target sequence (Q99873 whole entry, looked up): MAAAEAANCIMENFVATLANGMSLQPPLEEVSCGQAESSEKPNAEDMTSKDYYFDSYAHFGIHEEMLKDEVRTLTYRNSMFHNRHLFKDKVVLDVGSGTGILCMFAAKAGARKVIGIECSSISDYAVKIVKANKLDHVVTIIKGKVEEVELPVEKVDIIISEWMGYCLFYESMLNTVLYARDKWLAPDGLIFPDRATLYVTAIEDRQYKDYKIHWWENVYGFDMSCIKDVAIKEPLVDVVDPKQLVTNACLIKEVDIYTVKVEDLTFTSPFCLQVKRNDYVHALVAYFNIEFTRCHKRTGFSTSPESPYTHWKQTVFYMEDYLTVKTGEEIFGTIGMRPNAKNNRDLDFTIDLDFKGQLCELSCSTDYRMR
# rCAG binder: molecules binding r(CAG) RNA repeats. r(CAG) RNA repeat, TO-PRO-1 dye displacement fluorescence. inhibition, % at 3 µM. hit rate 1.3% among 370,000. AID 651821;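 active = inhibition above the plate cutoff, the mean of all test compounds on that plate plus 3 SD, cut at about 35% in these data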;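 also: 0% = DMSO alone and 100% = 100 µM mitoxantrone as full dye displacement; higher means more dye released from RNA so lower well fluorescence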
# TCR-CD3 inh: blocks the human TCR-CD3 interaction; hit rate 0.37% among 360,000; TAMRA-labeled TCR probe fluorescence, biochemical; inhibition, % at 9.4 µM; in the data active = inhibition above about 19%;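 also: recombinant mutant TCR 2C K166C tagged with TAMRA read by polarization; 0% = receptor in buffer alone and 100% = receptor with positive control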
# mABHD4 FP: inhibits mouse alpha/beta hydrolase domain 4 | hit rate 0.54% among 370,000 | Q8VD66 | purified mABHD4, FP-Rh probe fluorescence polarization | inhibition, % at 8.92 µM;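 active = inhibition exceeding the mean over every tested compound plus 3 SD, cut at about 30% in these data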;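 also: 0% = plate median of compound wells and 100% = S159A mutant with DMSO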
# Target sequence (Q8VD66 whole entry, looked up, the tested form may be a part): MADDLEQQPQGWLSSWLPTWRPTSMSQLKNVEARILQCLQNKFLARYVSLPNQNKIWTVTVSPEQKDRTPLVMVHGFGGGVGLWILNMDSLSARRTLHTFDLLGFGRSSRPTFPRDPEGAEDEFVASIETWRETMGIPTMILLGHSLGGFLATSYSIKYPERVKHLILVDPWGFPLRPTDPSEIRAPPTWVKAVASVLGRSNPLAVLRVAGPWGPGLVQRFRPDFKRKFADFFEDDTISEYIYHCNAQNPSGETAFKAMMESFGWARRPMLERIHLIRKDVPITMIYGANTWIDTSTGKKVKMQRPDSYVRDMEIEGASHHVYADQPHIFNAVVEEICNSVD
#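 Assay system: Wild-type mouse ABHD4 protein | Medium: HEPES pH 7.0 buffer, 150 mM NaCl, 0.01% Pluronic F-127 | Incubation: Enzyme–compound pre-incubation 45 min, then probe 60 min, both 25 °C | Technique: Fluorescence polarization with parallel and perpendicular emission, 525/598 nm | Evaluation: % inhibition of FP-Rh probe binding versus controls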
# SIAE primary: inhibitors of human sialic acid acetylesterase SIAE | Q9HAT2 | inhibition, % at 9.66 µM | SIAE FP-Rh probe binding, fluorescence polarization | hit rate 0.69% among 370,000;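 active = inhibition above a cutoff: mean of compounds within the control limits plus 3 SD of those, cut at about 17% in these data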;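 also: 0% = plate median of compound wells and 100% = probe without SIAE protein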
# SIAE inh conf: confirmation of human SIAE inhibitors | shares compounds with SIAE primary | SIAE FP-Rh activity-based probe, fluorescence polarization | inhibition, % at 9.66 µM | hit rate 13% among 2,300 | AID 1117263;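 active = mean inhibition of the replicates above the hit cutoff set in the primary screen, cut at about 17% in these data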;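 also: 0% = SIAE with DMSO and probe and 100% = probe without SIAE; inhibitors lower polarization as more probe stays unbound to SIAE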
# * hit, by the source's call; . = not tested or not shown.
SMILES,PRMT1 FP inh,rCAG binder,TCR-CD3 inh,mABHD4 FP,SIAE primary,SIAE inh conf
Cc1[nH]n(-c2ccccc2)c(=O)c1/C=N/NC(=O)c1cccc([N+](=O)[O-])c1,-1.2,2.6,-5.5,10.1,20.0*,-0.6
O=C(CN1C(=O)NC2(CCCc3ccccc32)C1=O)c1ccc(Br)cc1 (stereo unspecified),0.8,4.2,7.2,-2.4,12.7,.
Cc1ccc(S(=O)(=O)Nc2cccc(C(=O)N3CCN(c4ccccc4O)CC3)c2)cc1F,-2.2,8.3,-4.0,3.6,20.9*,-4.2
Cc1ccc(NC2=CC(=O)CC(C)(C)C2)cc1Cl,-2.5,-4.2,4.1,-0.9,19.6*,-0.1
S=C(NCCCc1cnc[nH]1)NCCCN(Cc1ccc(Cl)cc1)c1ccc(Br)cn1,-0.4,8.4,-2.8,9.5,17.4*,26.7*
Cc1ccc(NC(=Nc2ccc(Br)cc2)N2CCOCC2)cc1C,-7.8,-4.3,-4.5,-0.1,17.6*,-1.6
CC(COc1cccc(C(F)(F)F)c1)CN1CCC(C(O)(c2ccccc2)c2ccccc2)CC1 (stereo unspecified),2.0,1.5,.,11.9,0.0,.
COC(=O)C1=C(C)N(Cc2ccc(Cl)cc2)C(=S)NC1c1ccc(OC)cc1 (stereo unspecified),7.4,7.6,-6.1,-11.6,-8.3,.
O=C(NN=C1CCCC1)c1ccccc1[N+](=O)[O-],1.4,1.7,-0.9,2.2,6.3,.
COC(=O)[C@]12C[C@H](CC(=O)NCc3cccs3)C(=O)N(CCc3ccc(OC)c(OC)c3)C1=C[C@H](C1CCCC1)O[C@@H]2C,2.1,3.4,.,0.3,-4.7,.
O=C(NC[C@H]1CCCO1)c1cccc2c1C(=O)c1ccc(-c3ccc(F)cc3OCc3ccccc3)cc1S2(=O)=O,0.4,21.8,5.8,0.4,-14.5,.
CC1=C2NC(N)=[N+](Cc3ccccc3)CC2n2c(=O)n(-c3ccccc3)c(=O)n2C1 (stereo unspecified),5.9,13.7,.,7.1,-8.9,.
Cc1ccn2c(NC3CCCC3)c(-c3ccncc3)nc2c1,-3.1,-10.0,1.8,-4.4,17.8*,-0.6
COc1cc(/C=N/NC(=O)c2cc(-c3ccccc3)sc2N)cc(OC)c1OC,-0.4,21.5,4.0,5.2,30.6*,-45.1
O=[N+]([O-])c1cc(S(=O)(=O)N2CCCC2)ccc1N/N=C/c1cccs1,1.1,1.8,3.0,0.9,-5.4,.
CC(C)(Oc1ccc(Cl)cc1)C(=O)O/N=C(\N)c1ccncc1,0.2,-2.3,1.8,-1.4,17.9*,0.9
Cc1c(C(=O)N2CCC2(C)C(=O)O)oc2ccccc12 (stereo unspecified),-2.2,2.2,7.2,1.2,-0.3,.
COc1cc(O)c([C@@H](CC(=O)N2CC(C)CC(C)C2)c2ccc3c(c2)OCO3)c(OC)c1 (stereo partly specified),-1.7,.,.,-12.0,0.8,.
O=C(Cn1nnc2ccccc21)OCC(=O)c1ccccc1,4.1,2.0,2.2,0.4,18.8*,-3.0
COc1ccccc1C1CC(c2ccco2)=NN1c1ccccc1 (stereo unspecified),1.5,7.2,2.1,2.6,17.2*,-1.6
COc1cc(C(=O)Nc2ccc(S(=O)(=O)Nc3onc(C)c3C)cc2)cc(OC)c1OC,0.8,34.5,-5.3,-5.7,1.7,.
CCn1cnc2cc(NCc3cccs3)ccc21,5.4,-2.3,2.6,3.4,20.9*,1.6
CC(C)[C@H](NC(=O)[C@@H]1CCCN1)C(=O)N1CCC2CCN(S(=O)(=O)c3ccccc3)CC21 (stereo partly specified),2.4,1.9,.,4.0,0.4,.
CC(COc1ccc(C(F)(F)F)cc1)CN1CCC(C(O)(c2ccccc2)c2ccccc2)CC1 (stereo unspecified),4.0,2.4,.,2.3,0.6,.
CC(C)c1ccc(OCC(=O)NC2CC(C)(C)NC(C)(C)C2)c(Br)c1,-0.4,2.5,9.4,3.2,18.3*,-4.2
SMILES,PRMT1 FP inh,rCAG binder,TCR-CD3 inh,mABHD4 FP,SIAE primary,SIAE inh conf
COc1ccc(-c2cc(-c3nnc4sc(Cc5cccs5)nn34)[nH]n2)cc1,3.2,20.6,.,-21.4,-17.9,.
Oc1ccc2ccccc2c1CN1CCOCC1,20.8,-1.8,3.6,5.3,-6.5,.
C=CCn1c(CNC(=O)c2cccs2)nnc1SCC(=O)c1ccc(Br)cc1,-0.7,-3.9,1.6,-5.3,28.3*,1.9
Cc1nn(-c2ccccc2)c(N2CCCC2)c1/C=N/NC(=S)Nc1cc(C(F)(F)F)ccc1Cl,-0.1,4.3,3.6,5.8,7.6,.
CC1(C)c2ccccc2N2CC(=O)NC21/C=C/c1ccco1 (stereo unspecified),13.2,8.2,1.2,-18.0,2.4,.
O=C(Nc1cccc(C(F)(F)F)c1)Nc1nnc([C@H]2C[C@H](O)[C@@H](CO)O2)s1,0.1,18.7,-4.4,-13.5,-5.0,.
COc1ccc(N(C(=O)c2ccco2)C(C(=O)NC2CCCC2)c2ccc(N(C)C)cc2)cc1OC (stereo unspecified),-3.7,5.6,0.0,1.4,25.9*,3.6
CC(CCN1CCC(C(O)(c2ccccc2)c2ccccc2)CC1)Oc1ccc(OC(F)(F)F)cc1 (stereo unspecified),2.1,0.0,.,17.4,-8.2,.
Cc1ccc(C(=O)C2C(c3ccc(-c4ccccc4[N+](=O)[O-])o3)NC(=O)NC2(O)C(F)(F)F)cc1 (stereo unspecified),-1.4,-4.0,3.4,7.2,1.7,.
COc1ccc(/C=C/C(Cc2cccc(C(C)=O)c2)c2ccc(C)cc2)cc1 (stereo unspecified),6.2,4.5,.,-2.9,0.6,.
O=S1(=O)c2c(NCc3ccco3)cccc2Oc2ccccc2CN1Cc1cn(Cc2cccc(F)c2)nn1,0.6,8.1,.,-4.3,-3.3,.
CC(=O)c1ccccc1NC(=O)COC(=O)CCCN1C(=O)c2cccc3cccc(c23)C1=O,0.4,0.4,6.0,-0.5,18.6*,2.7
Cn1cnnc1SCC(=O)c1cc2ccccc2oc1=O,7.6,25.2,-5.3,15.8,18.4*,5.8
CC1(C(=O)O)CCCN1C(=O)c1ccc(Cl)cc1Cl (stereo unspecified),4.2,-0.4,-6.3,0.8,-5.4,.
O=C(O)COc1ccc(/C=C2\SC(=Nc3ccccc3)N(c3ccccc3)C2=O)cc1,0.7,14.2,3.1,0.2,-1.1,.
COc1ccc2cc(C(=O)N/N=C/c3cc(OC)c(OC)c(OC)c3)[nH]c2c1,0.5,1.9,3.2,9.0,27.9*,-9.5
Cn1nccc1C(=O)Nc1ccc(S(=O)(=O)N2CCCC2)cc1,-1.4,-1.2,-2.5,7.6,17.9*,6.2
CCOC(=O)N1[C@@H]2C=C(C)[C@@H]2[C@@H]2[C@@H](C)C(=O)N21,-1.1,4.9,2.9,-0.1,78.2*,85.6*
CCOc1ccc(NC(=O)NCc2ccccn2)cc1,-2.4,0.8,5.0,-1.6,20.1*,-5.0
O=Cc1ccc(O)cc1O,0.7,-1.8,6.3,-1.1,2.8,.
Cc1ccc(C)c(NC(=S)NNC(=O)c2cc3c(s2)CCC(C)C3)c1 (stereo unspecified),-1.2,30.7,-8.7,14.6,3.0,.
Cc1ccc(S(C)(=O)=O)cc1C(=O)Nc1ccc(S(=O)(=O)Nc2nccs2)cc1,0.2,20.1,-2.9,24.2,23.9*,0.9

# Screens (PubChem BioAssay)
